One may read the inhibition in vivo as the change of the read-out against control, counted positive when it falls.

One test relates to Mus musculus. Put plainly: Antinociceptive activity in ip dosed Swiss albino mouse assessed as latency time after 60 mins by tail flick method. In kind it is functional.
Details: not given
The procedure, abridged: (§1)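 Swiss albino mice (20–25 g) received compounds ip at 9.5–12.58 mg/kg in 0.2% Tween suspension. Tail-flick latency to radiant heat was measured, with stimulus intensity set to give a 3–4 s baseline. Readings were taken just before injection and at 15, 30, 60 and 120 min after. Significance was assessed by Student's t test.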
Consider `C(=C\c1nc(-c2ccccc2)c(-c2ccccc2)[nH]1)/c1ccccc1`, for which the Activity was determined as 4.68 s.

For `Clc1ccc(-c2nc(-c3ccccc3)c(-c3ccccc3)[nH]2)cc1`, the Activity came to 8.37 s.

Turning to `Cc1nc(-c2ccccc2)c(-c2ccccc2)[nH]1`, the Activity is 4.35 s.

Take `Brc1ccc(-c2nc(-c3ccccc3)c(-c3ccccc3)[nH]2)cc1`: the Activity is recorded as 6.5 s.

On to `O=[N+]([O-])c1cccc(-c2nc(-c3ccccc3)c(-c3ccccc3)[nH]2)c1`, for which the Activity is recorded as 5.74 s.

Turning to `Oc1ccccc1-c1nc(-c2ccccc2)c(-c2ccccc2)[nH]1`, the Activity stood at 7.53 s.

The next test has as its system Mus musculus. Put plainly: Antinociceptive activity in ip dosed Swiss albino mouse assessed as latency time after 15 mins by tail flick method. The class given is functional.
Details: not given
The procedure, abridged: as §1
On to `C(=C\c1nc(-c2ccccc2)c(-c2ccccc2)[nH]1)/c1ccccc1`, for which the Activity is on record as 4.28 s.

For the compound `Clc1ccc(-c2nc(-c3ccccc3)c(-c3ccccc3)[nH]2)cc1`, the Activity was 4.67 s.

Regarding `Cc1nc(-c2ccccc2)c(-c2ccccc2)[nH]1`, the Activity is listed as 4.17 s.

Take `Brc1ccc(-c2nc(-c3ccccc3)c(-c3ccccc3)[nH]2)cc1`: the Activity is recorded as 4.45 s.

As for `O=[N+]([O-])c1cccc(-c2nc(-c3ccccc3)c(-c3ccccc3)[nH]2)c1`, the Activity was determined as 4.09 s.

`Oc1ccccc1-c1nc(-c2ccccc2)c(-c2ccccc2)[nH]1`: the Activity is reported as 4.18 s.

In a further test the test system is Mus musculus. Briefly: Antinociceptive activity in ip dosed Swiss albino mouse assessed as latency time after 60 mins by hot plate method. In kind it is functional.
Details: not given
The procedure, abridged: (§2)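 Swiss albino mice (20–25 g) were housed 7 days at 30 ± 1 °C before testing, in groups of six. Compounds were given ip at 9.5–12.58 mg/kg as a 0.2% Tween suspension. Mice were placed on a 55 ± 0.5 °C hot plate before dosing and at 15, 30, 60 and 120 min after dosing, with a 15 s cut-off. Significance was assessed by Student's t test.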
On the technique in general: Hot-plate and tail-flick tests time the reaction to a heat stimulus.
Consider `C(=C\c1nc(-c2ccccc2)c(-c2ccccc2)[nH]1)/c1ccccc1`, for which the Activity came out at 5.94 s.

`Clc1ccc(-c2nc(-c3ccccc3)c(-c3ccccc3)[nH]2)cc1`: the Activity came to 8.98 s.

As to `Cc1nc(-c2ccccc2)c(-c2ccccc2)[nH]1`, the Activity was determined as 5.47 s.

On to `Brc1ccc(-c2nc(-c3ccccc3)c(-c3ccccc3)[nH]2)cc1`, for which the Activity was 6.38 s.

Turning to `O=[N+]([O-])c1cccc(-c2nc(-c3ccccc3)c(-c3ccccc3)[nH]2)c1`, the Activity amounted to 4.62 s.

Consider `Oc1ccccc1-c1nc(-c2ccccc2)c(-c2ccccc2)[nH]1`, for which the Activity turned out to be 8.59 s.

A further test deals with Mus musculus. Briefly: Antinociceptive activity in ip dosed Swiss albino mouse assessed as latency time after 120 mins by tail flick method. The class given is functional.
Details: not given
The procedure, abridged:
as §1
With `C(=C\c1nc(-c2ccccc2)c(-c2ccccc2)[nH]1)/c1ccccc1`, the Activity is on record as 4.75 s.

On to `Clc1ccc(-c2nc(-c3ccccc3)c(-c3ccccc3)[nH]2)cc1`, for which the Activity is 10.5 s.

Turning to `Cc1nc(-c2ccccc2)c(-c2ccccc2)[nH]1`, the Activity was 4.35 s.

Regarding `Brc1ccc(-c2nc(-c3ccccc3)c(-c3ccccc3)[nH]2)cc1`, the Activity stood at 6.83 s.

On to `O=[N+]([O-])c1cccc(-c2nc(-c3ccccc3)c(-c3ccccc3)[nH]2)c1`, for which the Activity was determined as 5.82 s.

In the case of `Oc1ccccc1-c1nc(-c2ccccc2)c(-c2ccccc2)[nH]1`, the Activity is 9.12 s.

In the next test the test system is Mus musculus. Put plainly: Antinociceptive activity in ip dosed Swiss albino mouse assessed as latency time after 15 mins by hot plate method.
Details: not given
The class given is functional. The procedure, abridged: as §2
For the compound `C(=C\c1nc(-c2ccccc2)c(-c2ccccc2)[nH]1)/c1ccccc1`, the Activity was determined as 5.17 s.

As for `Clc1ccc(-c2nc(-c3ccccc3)c(-c3ccccc3)[nH]2)cc1`, the Activity is 4.9 s.

Regarding `Cc1nc(-c2ccccc2)c(-c2ccccc2)[nH]1`, the Activity is on record as 5.1 s.

Consider `Brc1ccc(-c2nc(-c3ccccc3)c(-c3ccccc3)[nH]2)cc1`, for which the Activity was 4.65 s.

With `O=[N+]([O-])c1cccc(-c2nc(-c3ccccc3)c(-c3ccccc3)[nH]2)c1`, the Activity is on record as 4.56 s.

With `Oc1ccccc1-c1nc(-c2ccccc2)c(-c2ccccc2)[nH]1`, the Activity is on record as 4.93 s.

The test system of another test is Mus musculus. Briefly: Antinociceptive activity in ip dosed Swiss albino mouse assessed as latency time by tail flick method. In kind it is functional.
Details: not given
The procedure, abridged: as §1
Take `C(=C\c1nc(-c2ccccc2)c(-c2ccccc2)[nH]1)/c1ccccc1`: the Activity was 4.16 s.

For `Clc1ccc(-c2nc(-c3ccccc3)c(-c3ccccc3)[nH]2)cc1`, the Activity amounted to 4.52 s.

In the case of `Cc1nc(-c2ccccc2)c(-c2ccccc2)[nH]1`, the Activity is 4.12 s.

Consider `Brc1ccc(-c2nc(-c3ccccc3)c(-c3ccccc3)[nH]2)cc1`, for which the Activity was found to be 4.2 s.

`O=[N+]([O-])c1cccc(-c2nc(-c3ccccc3)c(-c3ccccc3)[nH]2)c1`: the Activity came to 4.09 s.

Take `Oc1ccccc1-c1nc(-c2ccccc2)c(-c2ccccc2)[nH]1`: the Activity is recorded as 4.2 s.

A further test has as its system Rattus norvegicus. Put plainly: Antiinflammatory activity assessed as reduction of carrageenan-induced paw volume in intraperitoneally dosed Wistar rat after 3 hrs. The class given is functional. Set-up: scale not given: the % may be the effect or the level left.
Details: not given
The procedure, abridged: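 Wistar rats of either sex (120–150 g) were dosed ip with compounds at 9.5–12.58 mg/kg in 0.2% Tween suspension. After 1 h, 0.05 ml of 1.0% w/v carrageenan in 0.9% NaCl was injected into the left hind paw. Paw volume was measured by mercury-displacement plethysmometry before injection and at 1, 2 and 3 h. Percent inhibition of the 3 h swelling was calculated.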
Background: Carrageenan injected into the paw causes an acute inflammation.
Regarding `C(=C\c1nc(-c2ccccc2)c(-c2ccccc2)[nH]1)/c1ccccc1`, the Activity amounted to 55.82%.

For the compound `Clc1ccc(-c2nc(-c3ccccc3)c(-c3ccccc3)[nH]2)cc1`, the Activity amounted to 81.4%.

Consider `Cc1nc(-c2ccccc2)c(-c2ccccc2)[nH]1`, for which the Activity is listed as 25.59%.

On to `Brc1ccc(-c2nc(-c3ccccc3)c(-c3ccccc3)[nH]2)cc1`, for which the Activity is 74.42%.

With `O=[N+]([O-])c1cccc(-c2nc(-c3ccccc3)c(-c3ccccc3)[nH]2)c1`, the Activity amounted to 4.66%.

In the case of `Oc1ccccc1-c1nc(-c2ccccc2)c(-c2ccccc2)[nH]1`, the Activity is listed as 60.47%.

A further test deals with Mus musculus. Put plainly: Antinociceptive activity in ip dosed Swiss albino mouse assessed as latency time after 30 mins by tail flick method. In kind it is functional.
Details: not given
The method, boiled down: as §1
As for `Clc1ccc(-c2nc(-c3ccccc3)c(-c3ccccc3)[nH]2)cc1`, the Activity was 6.92 s.

As for `Cc1nc(-c2ccccc2)c(-c2ccccc2)[nH]1`, the Activity worked out at 4.28 s.

Take `Brc1ccc(-c2nc(-c3ccccc3)c(-c3ccccc3)[nH]2)cc1`: the Activity is on record as 5.33 s.

For `O=[N+]([O-])c1cccc(-c2nc(-c3ccccc3)c(-c3ccccc3)[nH]2)c1`, the Activity came to 4.36 s.

For `Oc1ccccc1-c1nc(-c2ccccc2)c(-c2ccccc2)[nH]1`, the Activity stood at 5.82 s.

A further test has as its system Mus musculus. Briefly: Antinociceptive activity in ip dosed Swiss albino mouse assessed as latency time after 30 mins by hot plate method. In kind it is functional.
Details: not given
The procedure, abridged: as §2
Turning to `C(=C\c1nc(-c2ccccc2)c(-c2ccccc2)[nH]1)/c1ccccc1`, the Activity came to 5.58 s.

`Clc1ccc(-c2nc(-c3ccccc3)c(-c3ccccc3)[nH]2)cc1`: the Activity is 7.43 s.

As to `Cc1nc(-c2ccccc2)c(-c2ccccc2)[nH]1`, the Activity was determined as 5.33 s.

Take `Brc1ccc(-c2nc(-c3ccccc3)c(-c3ccccc3)[nH]2)cc1`: the Activity came out at 6.37 s.

For the compound `O=[N+]([O-])c1cccc(-c2nc(-c3ccccc3)c(-c3ccccc3)[nH]2)c1`, the Activity was 4.6 s.

In the case of `Oc1ccccc1-c1nc(-c2ccccc2)c(-c2ccccc2)[nH]1`, the Activity turned out to be 6.32 s.

The subject of another test is Mus musculus. Briefly: Antinociceptive activity in ip dosed Swiss albino mouse assessed as latency time after 120 mins by hot plate method. The class given is functional.
Details: not given
The method, boiled down:
as §2
`C(=C\c1nc(-c2ccccc2)c(-c2ccccc2)[nH]1)/c1ccccc1`: the Activity is 6.12 s.

Take `Clc1ccc(-c2nc(-c3ccccc3)c(-c3ccccc3)[nH]2)cc1`: the Activity came out at 10.35 s.

In the case of `Cc1nc(-c2ccccc2)c(-c2ccccc2)[nH]1`, the Activity came out at 5.52 s.

As for `Brc1ccc(-c2nc(-c3ccccc3)c(-c3ccccc3)[nH]2)cc1`, the Activity came to 6.38 s.

With `O=[N+]([O-])c1cccc(-c2nc(-c3ccccc3)c(-c3ccccc3)[nH]2)c1`, the Activity is given as 5.62 s.

On to `Oc1ccccc1-c1nc(-c2ccccc2)c(-c2ccccc2)[nH]1`, for which the Activity came to 9.16 s.

In a further test the test system is Mus musculus. Briefly: Antinociceptive activity in ip dosed Swiss albino mouse assessed as latency time by hot plate method. The class given is functional.
Details: not given
The method, boiled down: as §2
For the compound `C(=C\c1nc(-c2ccccc2)c(-c2ccccc2)[nH]1)/c1ccccc1`, the Activity turned out to be 4.67 s.

With `Clc1ccc(-c2nc(-c3ccccc3)c(-c3ccccc3)[nH]2)cc1`, the Activity was 4.66 s.

On to `Cc1nc(-c2ccccc2)c(-c2ccccc2)[nH]1`, for which the Activity was 4.65 s.

Consider `Brc1ccc(-c2nc(-c3ccccc3)c(-c3ccccc3)[nH]2)cc1`, for which the Activity was found to be 4.45 s.

Regarding `O=[N+]([O-])c1cccc(-c2nc(-c3ccccc3)c(-c3ccccc3)[nH]2)c1`, the Activity was found to be 4.55 s.

As to `Oc1ccccc1-c1nc(-c2ccccc2)c(-c2ccccc2)[nH]1`, the Activity turned out to be 4.89 s.

The test system of a further test is Rattus norvegicus. Put plainly: Antiinflammatory activity assessed as reduction of carrageenan-induced paw volume in Wistar rat at 10 mg/kg, ip after 3 hrs. The class given is functional. The settings on record: route intraperitoneal.
`C(=C\c1nc(-c2ccccc2)c(-c2ccccc2)[nH]1)/c1ccccc1`: the inhibition in vivo at 10 mg/kg stood at 55.8%.
